# ChEMBL document CHEMBL2396604, “Synthesis and structure activity relationship of tetrahydroisoquinoline-based potentiators of GluN2C and GluN2D containing N-methyl-D-aspartate receptors” (J Med Chem, 2013)
# Key:
# [1] = biological target: Sodium-dependent noradrenaline transporter (Homo sapiens) (UniProt P23975); assay: Inhibition of norepinephrine transporter (unknown origin) at 5 uM by psychoactive drug screening programme assay
# Procedure, shortened: (§1)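 Radioligand binding screen run by PDSP. Displacement of ligand binding was measured with test compound at 5 µM, n=4 per target.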
# Homo sapiens = species on record: Homo sapiens; assay: Inhibition of sigma2 receptor (unknown origin) at 5 uM by psychoactive drug screening programme assay
# [2] = biological target: Muscarinic acetylcholine receptor M5 (Homo sapiens) (UniProt P08912); assay: Inhibition of M5 receptor (unknown origin) at 5 uM by psychoactive drug screening programme assay; procedure, shortened: as §1
# Muscarinic acetylcholine receptor M5 (Homo sapiens), sequence (P08912 whole entry): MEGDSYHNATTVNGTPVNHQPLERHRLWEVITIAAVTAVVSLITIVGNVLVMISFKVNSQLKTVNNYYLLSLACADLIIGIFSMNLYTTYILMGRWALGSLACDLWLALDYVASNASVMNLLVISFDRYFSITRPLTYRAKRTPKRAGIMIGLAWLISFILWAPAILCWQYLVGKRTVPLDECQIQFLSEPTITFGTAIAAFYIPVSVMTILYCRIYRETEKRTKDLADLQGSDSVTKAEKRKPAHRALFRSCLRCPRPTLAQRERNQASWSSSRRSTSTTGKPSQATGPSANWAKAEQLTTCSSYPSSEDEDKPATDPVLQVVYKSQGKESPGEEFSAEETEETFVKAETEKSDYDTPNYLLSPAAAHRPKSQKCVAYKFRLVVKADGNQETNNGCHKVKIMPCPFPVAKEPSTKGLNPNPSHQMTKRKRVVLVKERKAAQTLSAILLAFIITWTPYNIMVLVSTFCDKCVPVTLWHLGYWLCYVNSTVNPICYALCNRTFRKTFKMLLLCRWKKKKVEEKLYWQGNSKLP
# [3] = biological target: Muscarinic acetylcholine receptor M4 (Homo sapiens) (UniProt P08173); assay: Inhibition of M4 receptor (unknown origin) at 5 uM by psychoactive drug screening programme assay; procedure, shortened: as §1
# Muscarinic acetylcholine receptor M4 (Homo sapiens), sequence (P08173 whole entry): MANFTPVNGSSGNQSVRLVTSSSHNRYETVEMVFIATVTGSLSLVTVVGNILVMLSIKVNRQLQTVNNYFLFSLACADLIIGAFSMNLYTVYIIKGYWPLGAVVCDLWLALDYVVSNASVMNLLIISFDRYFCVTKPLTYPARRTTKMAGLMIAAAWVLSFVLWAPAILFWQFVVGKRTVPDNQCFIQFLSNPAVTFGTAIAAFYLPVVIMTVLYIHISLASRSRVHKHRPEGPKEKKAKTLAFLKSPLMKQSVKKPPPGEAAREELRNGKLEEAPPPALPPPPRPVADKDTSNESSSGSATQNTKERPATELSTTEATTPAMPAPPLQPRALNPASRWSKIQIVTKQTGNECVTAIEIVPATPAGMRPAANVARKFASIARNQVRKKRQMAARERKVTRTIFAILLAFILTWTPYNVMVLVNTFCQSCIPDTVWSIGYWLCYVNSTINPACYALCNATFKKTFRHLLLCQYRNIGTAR
# [4] = biological target: Muscarinic acetylcholine receptor M3 (Homo sapiens) (UniProt P20309); assay: Inhibition of M3 receptor (unknown origin) at 5 uM by psychoactive drug screening programme assay; procedure, shortened: as §1
# [5] = biological target: Muscarinic acetylcholine receptor M1 (Homo sapiens) (UniProt P11229); assay: Inhibition of M1 receptor (unknown origin) at 5 uM by psychoactive drug screening programme assay; procedure, shortened: as §1
# Muscarinic acetylcholine receptor M1 (Homo sapiens), sequence (P11229 whole entry): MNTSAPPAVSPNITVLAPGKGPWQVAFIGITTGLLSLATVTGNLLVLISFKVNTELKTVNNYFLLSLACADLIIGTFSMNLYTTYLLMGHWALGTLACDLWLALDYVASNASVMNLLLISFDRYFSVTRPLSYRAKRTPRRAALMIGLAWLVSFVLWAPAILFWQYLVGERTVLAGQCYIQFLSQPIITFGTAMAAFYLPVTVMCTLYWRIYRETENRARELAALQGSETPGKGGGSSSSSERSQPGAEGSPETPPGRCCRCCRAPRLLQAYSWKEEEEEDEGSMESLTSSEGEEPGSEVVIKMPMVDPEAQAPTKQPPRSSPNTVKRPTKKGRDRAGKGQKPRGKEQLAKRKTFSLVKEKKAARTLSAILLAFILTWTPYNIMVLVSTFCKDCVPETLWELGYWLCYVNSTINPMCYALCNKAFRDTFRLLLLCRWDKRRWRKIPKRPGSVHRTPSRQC
# [6] = biological target: Histamine H3 receptor (Homo sapiens) (UniProt Q9Y5N1); assay: Inhibition of H3 histamine receptor (unknown origin) at 5 uM by psychoactive drug screening programme assay; procedure, shortened: as §1
# [7] = biological target: Histamine H2 receptor (Homo sapiens) (UniProt P25021); assay: Inhibition of H2 histamine receptor (unknown origin) at 5 uM by psychoactive drug screening programme assay; procedure, shortened: as §1
# [8] = biological target: Delta-type opioid receptor (Homo sapiens) (UniProt P41143); assay: Inhibition of delta opioid receptor (unknown origin) at 5 uM by psychoactive drug screening programme assay; procedure, shortened: as §1
# Delta-type opioid receptor (Homo sapiens), sequence (P41143 whole entry): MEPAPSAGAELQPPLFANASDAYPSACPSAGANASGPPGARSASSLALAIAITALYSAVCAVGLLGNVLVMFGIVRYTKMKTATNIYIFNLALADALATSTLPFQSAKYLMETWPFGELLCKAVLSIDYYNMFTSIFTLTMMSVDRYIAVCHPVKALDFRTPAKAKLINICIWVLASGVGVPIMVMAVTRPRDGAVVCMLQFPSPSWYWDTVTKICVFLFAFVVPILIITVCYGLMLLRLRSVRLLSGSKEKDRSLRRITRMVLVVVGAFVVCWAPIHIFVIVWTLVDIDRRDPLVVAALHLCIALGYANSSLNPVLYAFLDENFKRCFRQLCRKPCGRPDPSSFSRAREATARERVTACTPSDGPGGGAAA
# [9] = biological target: D(1B) dopamine receptor (Homo sapiens) (UniProt P21918); assay: Inhibition of dopamine D5 receptor (unknown origin) at 5 uM by psychoactive drug screening programme assay; procedure, shortened: as §1
# [10] = biological target: D(1A) dopamine receptor (Homo sapiens) (UniProt P21728); assay: Inhibition of dopamine D1 receptor (unknown origin) at 5 uM by psychoactive drug screening programme assay; procedure, shortened: as §1
# D(1A) dopamine receptor (Homo sapiens), sequence (P21728 whole entry): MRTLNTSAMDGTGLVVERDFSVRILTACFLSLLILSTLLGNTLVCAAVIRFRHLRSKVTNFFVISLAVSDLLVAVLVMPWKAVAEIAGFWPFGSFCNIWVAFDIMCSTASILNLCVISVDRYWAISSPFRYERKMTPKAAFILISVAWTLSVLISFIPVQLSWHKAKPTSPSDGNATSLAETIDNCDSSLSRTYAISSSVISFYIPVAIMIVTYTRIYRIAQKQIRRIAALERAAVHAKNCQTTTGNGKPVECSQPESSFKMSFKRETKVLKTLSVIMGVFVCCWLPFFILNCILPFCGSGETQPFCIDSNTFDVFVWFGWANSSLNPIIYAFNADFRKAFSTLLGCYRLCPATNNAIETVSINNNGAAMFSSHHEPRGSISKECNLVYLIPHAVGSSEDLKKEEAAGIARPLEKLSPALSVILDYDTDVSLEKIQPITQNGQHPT
# [11] = biological target: Beta-3 adrenergic receptor (Homo sapiens) (UniProt P13945); assay: Inhibition of adrenergic beta3 receptor (unknown origin) at 5 uM by psychoactive drug screening programme assay; procedure, shortened: as §1
# [12] = biological target: Beta-2 adrenergic receptor (Homo sapiens) (UniProt P07550); assay: Inhibition of adrenergic beta2 receptor (unknown origin) at 5 uM by psychoactive drug screening programme assay; procedure, shortened: as §1
# [13] = biological target: Alpha-1B adrenergic receptor (Homo sapiens) (UniProt P35368); assay: Inhibition of adrenergic alpha1B receptor (unknown origin) at 5 uM by psychoactive drug screening programme assay; procedure, shortened: as §1
# [14] = biological target: 5-hydroxytryptamine receptor 6 (Homo sapiens) (UniProt P50406); assay: Inhibition of serotonin 5-HT6 receptor (unknown origin) at 5 uM by psychoactive drug screening programme assay
# [15] = biological target: 5-hydroxytryptamine receptor 5A (Homo sapiens) (UniProt P47898); assay: Inhibition of serotonin 5-HT5A receptor (unknown origin) at 5 uM by psychoactive drug screening programme assay
# 5-hydroxytryptamine receptor 5A (Homo sapiens), sequence (P47898 whole entry): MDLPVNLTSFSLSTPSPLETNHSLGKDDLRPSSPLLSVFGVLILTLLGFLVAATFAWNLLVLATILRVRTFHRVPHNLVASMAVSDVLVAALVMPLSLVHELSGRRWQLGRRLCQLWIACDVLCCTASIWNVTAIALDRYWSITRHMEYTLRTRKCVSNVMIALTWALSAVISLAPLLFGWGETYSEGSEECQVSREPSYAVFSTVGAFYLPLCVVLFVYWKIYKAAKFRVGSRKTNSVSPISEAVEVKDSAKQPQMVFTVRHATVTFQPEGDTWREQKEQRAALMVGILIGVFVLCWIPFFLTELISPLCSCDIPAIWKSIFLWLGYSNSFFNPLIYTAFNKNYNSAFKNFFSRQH
# [16] = biological target: 5-hydroxytryptamine receptor 3A (Homo sapiens) (UniProt P46098); assay: Inhibition of serotonin 5-HT3 receptor (unknown origin) at 5 uM by psychoactive drug screening programme assay
# [17] = biological target: 5-hydroxytryptamine receptor 2C (Homo sapiens) (UniProt P28335); assay: Inhibition of serotonin 5-HT2C receptor (unknown origin) at 5 uM by psychoactive drug screening programme assay; procedure, shortened: as §1
# [18] = biological target: 5-hydroxytryptamine receptor 1E (Homo sapiens) (UniProt P28566); assay: Inhibition of serotonin 5-HT1E receptor (unknown origin) at 5 uM by psychoactive drug screening programme assay; procedure, shortened: as §1
# 5-hydroxytryptamine receptor 1E (Homo sapiens), sequence (P28566 whole entry): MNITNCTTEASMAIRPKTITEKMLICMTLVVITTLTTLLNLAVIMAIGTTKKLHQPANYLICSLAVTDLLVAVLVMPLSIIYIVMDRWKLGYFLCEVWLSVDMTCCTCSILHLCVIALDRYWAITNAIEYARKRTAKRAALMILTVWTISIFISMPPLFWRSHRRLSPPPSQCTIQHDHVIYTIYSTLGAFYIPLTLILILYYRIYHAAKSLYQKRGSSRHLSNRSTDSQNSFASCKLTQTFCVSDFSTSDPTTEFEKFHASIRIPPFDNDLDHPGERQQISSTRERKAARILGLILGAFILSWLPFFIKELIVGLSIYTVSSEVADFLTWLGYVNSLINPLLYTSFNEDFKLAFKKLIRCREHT
# [19] = biological target: 5-hydroxytryptamine receptor 1B (Homo sapiens) (UniProt P28222); assay: Inhibition of serotonin 5-HT1B receptor (unknown origin) at 5 uM by psychoactive drug screening programme assay; procedure, shortened: as §1
# [20] = biological target: P2X purinoceptor 2 (Homo sapiens) (UniProt Q9UBL9); assay: Activity at human recombinant purinergic P2X2 receptor expressed in Xenopus oocytes assessed as effect on ATP-induced activation at 3 uM by two-electrode voltage clamp technique relative to control; format: cell-based; conditions: Oocyte
# Procedure, shortened: (§2)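 Two-electrode voltage clamp of Xenopus oocytes injected with 1–5 ng cRNA and kept in Barth's solution at 15°C for 2–5 days. Oocytes were perfused with 90 mM NaCl, 1.0 KCl, 0.5 BaCl2, 0.005 EDTA, 10 HEPES, pH 7.4, 23°C, and held at -40 mV. Compound was co-applied at 3 µM with agonist from 20 mM DMSO stocks, final DMSO 0.05–0.5%.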
# [21] = biological target: Nicotinic acetylcholine receptor alpha9/alpha10 (Rattus norvegicus) (UniProt P43144+Q9JLB5); assay: Activity at rat recombinant alpha9alpha10 nAChR expressed in Xenopus oocytes assessed as effect on acetylcholine-induced response at 3 uM by two-electrode voltage clamp technique relative to control; format: cell-based; conditions: Oocyte; procedure, shortened: as §2
# Oocyte = assay: Activity at mouse recombinant alpha1beta1gammadelta nAChR expressed in Xenopus oocytes assessed as effect on acetylcholine-induced activation at 3 uM by two-electrode voltage clamp technique relative to control; format: cell-based; procedure, shortened: as §2
# [22] = biological target: Glycine receptor subunit alpha-1 (Rattus norvegicus) (UniProt P07727); assay: Activity at rat recombinant glycine alpha1 receptor expressed in Xenopus oocytes assessed as effect on glycine-induced activation at 3 uM by two-electrode voltage clamp technique relative to control; format: cell-based; conditions: Oocyte; procedure, shortened: as §2
# [23] = biological target: Ionotropic glutamate receptor kainate 2/5 (Rattus norvegicus) (UniProt P42260+Q63273); assay: Activity at rat recombinant GluK2/GluK5 receptor expressed in Xenopus oocytes assessed as effect on glutamate-induced response at 3 uM by two-electrode voltage clamp technique relative to control; format: cell-based; conditions: Oocyte; procedure, shortened: as §2
# [24] = biological target: 5-hydroxytryptamine receptor 3A (Rattus norvegicus) (UniProt P35563); assay: Activity at rat recombinant serotonin 5-HT3A receptor expressed in Xenopus oocytes assessed as effect on serotonin-induced activation at 3 uM by two-electrode voltage clamp technique relative to control; format: cell-based; conditions: Oocyte; procedure, shortened: as §2
# 5-hydroxytryptamine receptor 3A (Rattus norvegicus), sequence (P35563 whole entry): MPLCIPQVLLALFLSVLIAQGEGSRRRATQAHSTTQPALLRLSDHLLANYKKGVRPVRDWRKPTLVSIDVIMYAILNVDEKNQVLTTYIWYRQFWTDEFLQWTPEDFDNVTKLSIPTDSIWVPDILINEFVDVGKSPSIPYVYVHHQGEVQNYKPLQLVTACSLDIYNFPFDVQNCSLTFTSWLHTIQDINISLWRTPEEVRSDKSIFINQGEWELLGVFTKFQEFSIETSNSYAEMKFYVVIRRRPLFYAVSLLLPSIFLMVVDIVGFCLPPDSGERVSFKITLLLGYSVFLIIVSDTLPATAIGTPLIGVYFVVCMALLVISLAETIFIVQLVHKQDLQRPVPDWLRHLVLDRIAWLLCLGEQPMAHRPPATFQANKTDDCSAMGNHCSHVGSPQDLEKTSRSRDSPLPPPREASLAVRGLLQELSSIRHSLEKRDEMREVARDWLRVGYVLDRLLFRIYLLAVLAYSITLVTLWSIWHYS
# [25] = biological target: Glutamate receptor 2 (Rattus norvegicus) (UniProt P19491); assay: Activity at rat recombinant GluA2 receptor expressed in Xenopus oocytes assessed as effect on glutamate-induced response at 3 uM by two-electrode voltage clamp technique relative to control; format: cell-based; conditions: Oocyte; procedure, shortened: as §2
# Glutamate receptor 2 (Rattus norvegicus), sequence (P19491 whole entry): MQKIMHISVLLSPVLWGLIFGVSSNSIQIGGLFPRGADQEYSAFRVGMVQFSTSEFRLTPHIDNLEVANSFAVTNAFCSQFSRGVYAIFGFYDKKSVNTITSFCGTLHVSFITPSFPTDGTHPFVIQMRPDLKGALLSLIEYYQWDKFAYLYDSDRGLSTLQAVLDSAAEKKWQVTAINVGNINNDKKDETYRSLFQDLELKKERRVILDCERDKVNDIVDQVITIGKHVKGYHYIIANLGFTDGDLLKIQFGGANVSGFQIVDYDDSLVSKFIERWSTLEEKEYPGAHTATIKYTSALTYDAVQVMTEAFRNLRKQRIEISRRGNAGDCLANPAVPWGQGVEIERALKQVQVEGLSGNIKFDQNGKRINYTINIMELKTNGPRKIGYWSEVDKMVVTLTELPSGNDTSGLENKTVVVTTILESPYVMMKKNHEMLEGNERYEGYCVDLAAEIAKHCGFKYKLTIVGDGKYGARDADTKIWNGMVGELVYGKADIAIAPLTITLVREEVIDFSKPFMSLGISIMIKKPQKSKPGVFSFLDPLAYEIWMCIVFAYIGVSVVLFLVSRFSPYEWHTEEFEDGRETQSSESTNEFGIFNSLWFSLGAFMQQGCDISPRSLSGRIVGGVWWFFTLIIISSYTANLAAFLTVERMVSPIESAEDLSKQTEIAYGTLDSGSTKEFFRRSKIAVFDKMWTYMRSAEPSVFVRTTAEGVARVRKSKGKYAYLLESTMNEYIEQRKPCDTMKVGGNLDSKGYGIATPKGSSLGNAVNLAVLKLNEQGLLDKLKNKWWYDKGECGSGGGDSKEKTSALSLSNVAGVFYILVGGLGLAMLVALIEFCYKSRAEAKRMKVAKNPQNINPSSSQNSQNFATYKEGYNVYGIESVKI
# [26] = biological target: Glutamate NMDA receptor; Grin1/Grin2c (Rattus norvegicus) (UniProt P35439+Q00961); assay: Activity at rat recombinant GluN1/GluN2C receptor expressed in Xenopus oocytes assessesed as effect of glycine/glutamate-induced response at 3 uM by two-electrode voltage clamp technique relative to control; format: cell-based; conditions: Oocyte; procedure, shortened: as §2
# [27] = biological target: Glutamate NMDA receptor; Grin1/Grin2b (Rattus norvegicus) (UniProt P35439+Q00960); assay: Activity at rat recombinant GluN1/GluN2B receptor expressed in Xenopus oocytes assessed as effect of glycine/glutamate-induced response at 3 uM by two-electrode voltage clamp technique relative to control; format: cell-based; conditions: Oocyte; procedure, shortened: as §2
# [28] = biological target: Neuronal acetylcholine receptor; alpha4/beta2 (Homo sapiens) (UniProt P17787+P43681); assay: Activity at human recombinant alpha4beta2 nAChR expressed in Xenopus oocytes assessed as effect on acetylcholine-induced activation at 3 uM by two-electrode voltage clamp technique relative to control; format: cell-based; conditions: Oocyte; procedure, shortened: as §2
# Sodium-dependent noradrenaline transporter (Homo sapiens), sequence (P23975 whole entry): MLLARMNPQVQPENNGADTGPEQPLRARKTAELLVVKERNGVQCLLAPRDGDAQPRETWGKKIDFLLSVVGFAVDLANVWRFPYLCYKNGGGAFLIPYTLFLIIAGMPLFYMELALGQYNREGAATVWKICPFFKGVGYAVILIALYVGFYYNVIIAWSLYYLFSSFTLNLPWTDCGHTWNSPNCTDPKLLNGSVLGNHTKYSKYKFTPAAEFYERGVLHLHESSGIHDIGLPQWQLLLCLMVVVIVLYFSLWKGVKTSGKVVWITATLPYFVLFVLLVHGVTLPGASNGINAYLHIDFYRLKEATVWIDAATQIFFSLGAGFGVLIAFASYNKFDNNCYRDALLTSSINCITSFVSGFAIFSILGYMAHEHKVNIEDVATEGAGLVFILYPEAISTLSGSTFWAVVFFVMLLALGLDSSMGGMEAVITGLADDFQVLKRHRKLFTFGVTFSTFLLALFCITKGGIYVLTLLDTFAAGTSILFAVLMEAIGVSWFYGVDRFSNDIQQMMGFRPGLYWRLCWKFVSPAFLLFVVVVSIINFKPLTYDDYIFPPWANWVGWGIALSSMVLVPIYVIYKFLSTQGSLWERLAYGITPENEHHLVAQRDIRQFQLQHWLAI
structure (smiles),measurement,setting,value
COc1ccc(OCC2c3ccc(OCc4ccccc4)cc3CCN2C(=O)c2cccc(Br)c2)cc1 (stereo not given),inhibition,[1],< 50%
same,inhibition,Homo sapiens,< 50%
same,inhibition,[2],< 50%
same,inhibition,[3],< 50%
same,inhibition,[4],< 50%
same,inhibition,[5],< 50%
same,inhibition,[6],< 50%
same,inhibition,[7],< 50%
same,inhibition,[8],< 50%
same,inhibition,[9],< 50%
same,inhibition,[10],< 50%
same,inhibition,[11],< 50%
same,inhibition,[12],< 50%
same,inhibition,[13],< 50%
same,inhibition,[14],< 50%
same,inhibition,[15],< 50%
same,inhibition,[16],< 50%
same,inhibition,[17],< 50%
same,inhibition,[18],< 50%
same,inhibition,[19],< 50%
same,Activity,[20],94%
same,Activity,[21],92%
same,Activity,Oocyte,105%
same,Activity,[22],91%
same,Activity,[23],103%
same,Activity,[24],93%
same,Activity,[25],97%
same,Activity,[26],247%
same,Activity,[27],102%
same,Activity,[28],91%
